Reference: ChEMBL document CHEMBL2375257, “Synthesis of C- and O-prenylated tetrahydroxystilbenes and O-prenylated cinnamates and their action towards cancer cells” (Eur J Med Chem, 2013)

Test system: K562
Assay: Cytotoxicity against human K562 cells assessed as growth inhibition after 72 hrs by MTT assay
Type: functional, cell-based
Conditions: for IC50: K562, 72 h
Method in brief: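 K562 leukaemia cells exposed to compounds for 72 h at 37 °C in a humidified 5% CO2 incubator, with MTT read-out. IC50 is the concentration inhibiting cell growth by 50%, estimated from two concentrations per compound. Values are the mean of two independent assays, each run in duplicate; coefficients of variation <10%.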

| Compound | growth inhibition (GI) | IC50 |
| --- | --- | --- |
| COc1cc(/C=C/c2cc(O)cc(OC)c2CC=C(C)C)ccc1O | Dose-dependent effect | 0.1 µM |
| COc1cc(/C=C/c2cc(O)cc(OCC=C(C)C)c2)ccc1O | Dose-dependent effect | 21 µM |
| COC(=O)/C=C/c1ccc(OC/C=C(\C)CO)cc1 | Dose-dependent effect | 70.8 µM |
| COc1ccc(/C=C/c2cc(O)cc(OCC=C(C)C)c2)cc1O | Dose-dependent effect | 46.8 µM |
| COC(=O)/C=C/c1ccc(OCC=C(C)C)cc1 | Dose-dependent effect | 97.7 µM |
| COc1cc(CCc2cc(O)cc(OC)c2CC=C(C)C)ccc1O | Dose-dependent effect | 10 µM |
| COc1ccc(CCc2cc(O)cc(OCC=C(C)C)c2)cc1O | Dose-dependent effect | 31.6 µM |
| COc1cc(CCc2cc(O)cc(OCC=C(C)C)c2)ccc1O | Dose-dependent effect | 63 µM |
| COC(=O)/C=C/c1ccc(OC/C=C(\C)C=O)cc1 | Dose-dependent effect | 57.5 µM |
